Measurements as given in ChEMBL document CHEMBL4373640, “Synthesis and antitumor activity of aza-brazilan derivatives containing imidazolium salt pharmacophores” (Medchemcomm, 2019).

Legend:
[1] = Induction of apoptosis in human SMMC-7221 cells assessed as viable cells at 1 uM after 48 hrs by AnnexinV-FITC/propidium iodide staining based FACSCalibur flow cytometry analysis (reference value: 89.8 %); assay type: functional; settings: SMMC-7221, 48 h, read-out: Activity
[2] = Induction of apoptosis in human SMMC-7221 cells assessed as necrotic cells at 1 uM after 48 hrs by AnnexinV-FITC/propidium iodide staining based FACSCalibur flow cytometry analysis (reference value: 2.34 %); assay type: functional
BEAS-2B = experiment: Cytotoxicity against human BEAS2B cells assessed as reduction in cell viability after 48 hrs by MTS assay; assay type: cell-based
Procedure, shortened: (§1)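 Cells (5 × 10^3 per well) were plated 12 h before treatment, then exposed continuously to compound for 48 h. MTS was added, with 1–4 h incubation at 37 °C and OD read at 490 nm. IC50 is the concentration cutting OD by 50% versus untreated cells, taken from dose–response curves. Values are the mean of three independent determinations.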

[3] = Induction of apoptosis in human SMMC-7221 cells assessed as viable cells at 0.5 uM after 48 hrs by AnnexinV-FITC/propidium iodide staining based FACSCalibur flow cytometry analysis (reference value: 89.8 %); assay type: functional; settings: SMMC-7221, 48 h, read-out: Activity
[4] = Induction of apoptosis in human SMMC-7221 cells assessed as early apoptotic cells at 1 uM after 48 hrs by AnnexinV-FITC/propidium iodide staining based FACSCalibur flow cytometry analysis (reference value: 0.106 %); assay type: functional
[5] = Induction of apoptosis in human SMMC-7221 cells assessed as necrotic cells at 4 uM after 48 hrs by AnnexinV-FITC/propidium iodide staining based FACSCalibur flow cytometry analysis (reference value: 2.34 %); assay type: functional
[6] = Induction of apoptosis in human SMMC-7221 cells assessed as necrotic cells at 2 uM after 48 hrs by AnnexinV-FITC/propidium iodide staining based FACSCalibur flow cytometry analysis (reference value: 2.34 %); assay type: functional
[7] = Induction of apoptosis in human SMMC-7221 cells assessed as viable cells at 4 uM after 48 hrs by AnnexinV-FITC/propidium iodide staining based FACSCalibur flow cytometry analysis (reference value: 89.8 %); assay type: functional; settings: SMMC-7221, 48 h, read-out: Activity
[8] = Cell cycle arrest in human SMMC-7221 cells assessed as accumulation at sub-G1 phase at 2 uM after 24 hrs by propidium iodide/RNase A staining based FACSCalibur flow cytometry analysis (reference value: 4.03 +/- 0.47 %); assay type: functional
[9] = Induction of apoptosis in human SMMC-7221 cells assessed as viable cells at 8 uM after 48 hrs by AnnexinV-FITC/propidium iodide staining based FACSCalibur flow cytometry analysis (reference value: 89.8 %); assay type: functional; settings: SMMC-7221, 48 h, read-out: Activity
[10] = Cytotoxicity against human SMMC-7221 cells assessed as reduction in cell viability after 48 hrs by MTS assay; assay type: functional, cell-based; settings: SMMC-7221, 48 h; procedure, shortened: as §1
[11] = Induction of apoptosis in human SMMC-7221 cells assessed as late apoptotic cells at 8 uM after 48 hrs by AnnexinV-FITC/propidium iodide staining based FACSCalibur flow cytometry analysis (reference value: 7.7 %); assay type: functional
[12] = Induction of apoptosis in human SMMC-7221 cells assessed as late apoptotic cells at 2 uM after 48 hrs by AnnexinV-FITC/propidium iodide staining based FACSCalibur flow cytometry analysis (reference value: 7.7 %); assay type: functional
NCM460 = experiment: Cytotoxicity against human NCM460 cells assessed as reduction in cell viability after 48 hrs by MTS assay; assay type: cell-based; settings: NCM460, 48 h; procedure, shortened: as §1
[13] = Cell cycle arrest in human SMMC-7221 cells assessed as accumulation at G0/G1 phase at 4 uM after 24 hrs by propidium iodide/RNase A staining based FACSCalibur flow cytometry analysis (reference value: 72.17 +/- 1.0 %); assay type: functional
[14] = Induction of apoptosis in human SMMC-7221 cells assessed as early apoptotic cells at 0.5 uM after 48 hrs by AnnexinV-FITC/propidium iodide staining based FACSCalibur flow cytometry analysis (reference value: 0.106 %); assay type: functional
[15] = Cell cycle arrest in human SMMC-7221 cells assessed as accumulation at G2/M phase at 4 uM after 24 hrs by propidium iodide/RNase A staining based FACSCalibur flow cytometry analysis (reference value: 8.21 +/- 0.38 %); assay type: functional
[16] = Induction of apoptosis in human SMMC-7221 cells assessed as necrotic cells at 0.5 uM after 48 hrs by AnnexinV-FITC/propidium iodide staining based FACSCalibur flow cytometry analysis (reference value: 2.34 %); assay type: functional
[17] = Cell cycle arrest in human SMMC-7221 cells assessed as accumulation at S phase at 4 uM after 24 hrs by propidium iodide/RNase A staining based FACSCalibur flow cytometry analysis (reference value: 14.733 +/- 1.29 %); assay type: functional
[18] = Induction of apoptosis in human SMMC-7221 cells assessed as necrotic cells at 8 uM after 48 hrs by AnnexinV-FITC/propidium iodide staining based FACSCalibur flow cytometry analysis (reference value: 2.34 %); assay type: functional
[19] = Cell cycle arrest in human SMMC-7221 cells assessed as accumulation at G2/M phase at 2 uM after 24 hrs by propidium iodide/RNase A staining based FACSCalibur flow cytometry analysis (reference value: 8.21 +/- 0.38 %); assay type: functional
[20] = Induction of apoptosis in human SMMC-7221 cells assessed as early apoptotic cells at 4 uM after 48 hrs by AnnexinV-FITC/propidium iodide staining based FACSCalibur flow cytometry analysis (reference value: 0.106 %); assay type: functional
[21] = Induction of apoptosis in human SMMC-7221 cells assessed as late apoptotic cells at 4 uM after 48 hrs by AnnexinV-FITC/propidium iodide staining based FACSCalibur flow cytometry analysis (reference value: 7.7 %); assay type: functional
[22] = Induction of apoptosis in human SMMC-7221 cells assessed as early apoptotic cells at 8 uM after 48 hrs by AnnexinV-FITC/propidium iodide staining based FACSCalibur flow cytometry analysis (reference value: 0.106 %); assay type: functional
L02 = experiment: Cytotoxicity against human LO2 cells assessed as reduction in cell viability after 48 hrs by MTS assay; assay type: cell-based; settings: L02, 48 h; procedure, shortened: as §1
MCF7 = experiment: Cytotoxicity against human MCF7 cells assessed as reduction in cell viability after 48 hrs by MTS assay; assay type: functional, cell-based; settings: MCF7, 48 h; procedure, shortened: as §1
SW480 = experiment: Cytotoxicity against human SW480 cells assessed as reduction in cell viability after 48 hrs by MTS assay; assay type: functional, cell-based; settings: SW480, 48 h; procedure, shortened: as §1
[23] = Cell cycle arrest in human SMMC-7221 cells assessed as accumulation at sub-G1 phase at 4 uM after 24 hrs by propidium iodide/RNase A staining based FACSCalibur flow cytometry analysis (reference value: 4.03 +/- 0.47 %); assay type: functional
[24] = Cell cycle arrest in human SMMC-7221 cells assessed as accumulation at G0/G1 phase at 2 uM after 24 hrs by propidium iodide/RNase A staining based FACSCalibur flow cytometry analysis (reference value: 72.17 +/- 1.0 %); assay type: functional
[25] = Cell cycle arrest in human SMMC-7221 cells assessed as accumulation at G2/M phase at 1 uM after 24 hrs by propidium iodide/RNase A staining based FACSCalibur flow cytometry analysis (reference value: 8.21 +/- 0.38 %); assay type: functional

Structure (SMILES): COc1cccc2c1N(CCCn1c[n+](Cc3ccc(C)cc3)c3cc(C)c(C)cc31)C[C@@H]1Cc3ccc(Br)cc3[C@H]21.[Br-]
- viability at 1 µM [1]: 79.2%
- Activity [2]: 5.66%
- IC50 (BEAS-2B): 2090 nM
- viability at 0.5 µM [3]: 84.2%
- Activity [4]: 0.529%
- Activity [5]: 7.08%
- Activity [6]: 6.13%
- viability at 4 µM [7]: 15.2%
- Activity [8]: 1.21%
- viability at 8 µM [9]: 5.16%
- IC50 [10]: 520 nM
- Activity [11]: 81.4%
- Activity [12]: 16%
- IC50 (NCM460): 1970 nM
- Activity [13]: 62.54%
- Activity [14]: 0.314%
- Activity [15]: 5.98%
- Activity [16]: 6.79%
- Activity [17]: 12.76%
- Activity [18]: 13.3%
- Activity [19]: 9.16%
- Activity [20]: 0.919%
- Activity [21]: 76.8%
- Activity [22]: 0.157%
- IC50 (L02): 2100 nM
- IC50 (MCF7): 680 nM
- IC50 (SW480): 750 nM
- Activity [23]: 18.65%
- Activity [24]: 80.22%
- Activity [25]: 7.64%
